Reference: ChEMBL document CHEMBL2062418, “C3-heteroaroyl cannabinoids as photolabeling ligands for the CB2 cannabinoid receptor” (Bioorg Med Chem Lett, 2012)

What was measured:
[1] = molecular target: Cannabinoid receptor 2 (Mus musculus, UniProt P47936); experiment: Displacement of [3H]CP-55,940 from mouse CB2 receptor expressed in HEK293 cells; format: cell-based
Procedure, shortened: (§1)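 Competition binding with [3H]CP-55,940 on rat brain membranes (CB1) or on membranes from HEK293 cells expressing mouse or human CB2. Screened first at two points in triplicate. Where that screen gave Ki below 1000 nM, Ki was taken from one 8-point experiment run in triplicate.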

[2] = molecular target: Cannabinoid receptor 1 (Rattus norvegicus, UniProt P20272); experiment: Displacement of [3H]CP-55,940 from rat brain CB1 receptor; procedure, shortened: as §1
[3] = molecular target: Cannabinoid receptor 2 (Homo sapiens, UniProt P34972); experiment: Displacement of [3H]CP-55,940 from human CB2 receptor expressed in HEK293 cells; format: cell-based; procedure, shortened: as §1
[4] = Selectivity ratio of Ki for rat CB1 receptor to Ki for mouse CB2 receptor
[5] = molecular target: Cannabinoid receptor 2 (Mus musculus) (UniProt P47936); details: HEK293, 342 nM
Chain of Cannabinoid receptor 2 (Mus musculus) (P47936 whole entry): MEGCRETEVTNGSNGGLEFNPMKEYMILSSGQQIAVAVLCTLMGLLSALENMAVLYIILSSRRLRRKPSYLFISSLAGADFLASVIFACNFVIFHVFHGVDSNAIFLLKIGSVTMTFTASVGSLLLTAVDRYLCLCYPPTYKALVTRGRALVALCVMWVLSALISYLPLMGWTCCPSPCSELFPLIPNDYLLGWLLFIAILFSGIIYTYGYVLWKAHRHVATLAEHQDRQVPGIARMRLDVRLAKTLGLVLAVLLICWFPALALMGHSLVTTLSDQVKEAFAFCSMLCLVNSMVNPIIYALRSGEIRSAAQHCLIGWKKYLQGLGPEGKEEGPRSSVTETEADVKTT

Chain of Cannabinoid receptor 2 (Homo sapiens, UniProt P34972) (P34972 whole entry): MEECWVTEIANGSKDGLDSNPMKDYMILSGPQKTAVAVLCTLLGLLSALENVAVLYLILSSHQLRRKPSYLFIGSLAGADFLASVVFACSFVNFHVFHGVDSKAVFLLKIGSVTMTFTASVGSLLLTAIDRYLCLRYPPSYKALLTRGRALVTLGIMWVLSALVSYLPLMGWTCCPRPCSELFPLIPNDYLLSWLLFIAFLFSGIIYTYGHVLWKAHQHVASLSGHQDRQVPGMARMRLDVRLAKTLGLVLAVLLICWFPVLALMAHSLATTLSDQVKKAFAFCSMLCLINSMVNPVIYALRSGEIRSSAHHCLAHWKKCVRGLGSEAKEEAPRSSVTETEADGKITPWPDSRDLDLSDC
Chain of Cannabinoid receptor 1 (P20272 whole entry): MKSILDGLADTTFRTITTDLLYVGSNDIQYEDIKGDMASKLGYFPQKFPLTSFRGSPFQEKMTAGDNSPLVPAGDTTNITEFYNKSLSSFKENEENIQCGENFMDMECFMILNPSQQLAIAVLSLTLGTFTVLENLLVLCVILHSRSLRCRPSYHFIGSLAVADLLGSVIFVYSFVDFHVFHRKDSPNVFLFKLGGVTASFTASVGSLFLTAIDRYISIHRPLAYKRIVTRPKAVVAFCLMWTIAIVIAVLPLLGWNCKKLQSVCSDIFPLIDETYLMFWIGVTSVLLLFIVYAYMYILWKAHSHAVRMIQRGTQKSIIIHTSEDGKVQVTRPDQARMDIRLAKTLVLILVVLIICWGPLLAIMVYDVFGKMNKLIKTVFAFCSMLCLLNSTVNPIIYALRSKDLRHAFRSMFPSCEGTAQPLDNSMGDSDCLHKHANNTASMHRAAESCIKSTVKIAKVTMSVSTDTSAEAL
Chain of Cannabinoid receptor 2 (Mus musculus, UniProt P47936) (P47936 whole entry): as the sequence (P47936 whole entry) above

| SMILES | Ki [1] [µM] | Ki [2] [µM] | Ki [3] [µM] | Ratio Ki [4] | Bmax [5] [%] |
| --- | --- | --- | --- | --- | --- |
| CC1(C)Oc2cc(C(=O)c3ccco3)cc(O)c2[C@@H]2C[C@H](O)CC[C@H]21 | > 1 | > 1 |  |  |  |
| CC1(C)Oc2cc(C(=O)c3cc4ccccc4o3)cc(O)c2[C@@H]2C[C@H](O)CC[C@H]21 | 0.163 | 1.36 | 0.209 |  |  |
| CC1(C)Oc2cc(C(=O)c3ccccn3)cc(O)c2[C@@H]2C[C@H](O)CC[C@H]21 | > 1 | > 1 | > 1 |  |  |
| CC1(C)Oc2cc(C(=O)c3cccc(C(F)(F)F)c3)cc(O)c2[C@@H]2C[C@H](O)CC[C@H]21 | 0.0458 | 0.0617 | 0.0373 |  |  |
| Cn1cc(C(=O)c2cc(O)c3c(c2)OC(C)(C)[C@@H]2CC[C@@H](O)C[C@@H]32)c2ccccc21 | 0.406 | 3.27 | 3.01 |  |  |
| CC1(C)Oc2cc(C(=O)c3cc4ccccc4s3)cc(O)c2[C@@H]2C[C@H](O)CC[C@H]21 | 0.152 | 0.157 | 0.113 |  |  |
| CC1(C)Oc2cc(C(=O)c3ccncc3)cc(O)c2[C@@H]2C[C@H](O)CC[C@H]21 | > 1 | > 1 | > 1 |  |  |
| CC1(C)Oc2cc(C(=O)c3csc4ccccc34)cc(O)c2[C@@H]2C[C@H](O)CC[C@H]21 | 0.0342 | 1.25 | 0.125 | 37 | 67 |
| CC1(C)Oc2cc(C(=O)c3ccncc3F)cc(O)c2[C@@H]2C[C@H](O)CC[C@H]21 | > 1 | > 1 |  |  |  |
| CC1(C)Oc2cc(C(=O)c3cccc(F)c3)cc(O)c2[C@@H]2C[C@H](O)CC[C@H]21 | 0.37 | 0.46 |  |  |  |
| CC1(C)Oc2cc(C(=O)c3cncs3)cc(O)c2[C@@H]2C[C@H](O)CC[C@H]21 | > 1 | > 1 |  |  |  |
| CC1(C)Oc2cc(C(=O)c3coc4ccccc34)cc(O)c2[C@@H]2C[C@H](O)CC[C@H]21 | 0.169 | 2.88 | 0.118 | 17 |  |
| CC1(C)Oc2cc(C(=O)c3ccsc3)cc(O)c2[C@@H]2C[C@H](O)CC[C@H]21 | 0.525 | 1.04 | 1.55 |  |  |
| CC1(C)Oc2cc(C(=O)c3cccnc3)cc(O)c2[C@@H]2C[C@H](O)CC[C@H]21 | > 1 | > 1 | > 1 |  |  |
| CC1(C)Oc2cc(C(=O)c3c[nH]c4ccccc34)cc(O)c2[C@@H]2C[C@H](O)CC[C@H]21 | 0.0604 | 1.05 | 0.159 | 17 |  |
| CC1(C)Oc2cc(C(=O)c3cccs3)cc(O)c2[C@@H]2C[C@H](O)CC[C@H]21 | > 1 | > 1 |  |  |  |
| CC1(C)Oc2cc(C(=O)c3ccoc3)cc(O)c2[C@@H]2C[C@H](O)CC[C@H]21 | > 1 | > 1 |  |  |  |
| CC1(C)Oc2cc(C(=O)c3ccccc3)cc(O)c2[C@@H]2C[C@H](O)CC[C@H]21 | 0.247 | 0.968 | 0.587 |  |  |
| CC1(C)Oc2cc(C(=O)c3cscn3)cc(O)c2[C@@H]2C[C@H](O)CC[C@H]21 | > 1 | > 1 | > 1 |  |  |
